SMILES strings stand for the structures.

These results are taken from ChEMBL document CHEMBL1154352, “Toll-like receptor 7 selective synthetic oligoribonucleotide agonists: synthesis and structure-activity relationship studies” (J Med Chem, 2009).

Experiment [1] has as its target T1, Toll-like receptor 7 (Homo sapiens) (UniProt Q9NYK1).
T1 sequence (whole entry): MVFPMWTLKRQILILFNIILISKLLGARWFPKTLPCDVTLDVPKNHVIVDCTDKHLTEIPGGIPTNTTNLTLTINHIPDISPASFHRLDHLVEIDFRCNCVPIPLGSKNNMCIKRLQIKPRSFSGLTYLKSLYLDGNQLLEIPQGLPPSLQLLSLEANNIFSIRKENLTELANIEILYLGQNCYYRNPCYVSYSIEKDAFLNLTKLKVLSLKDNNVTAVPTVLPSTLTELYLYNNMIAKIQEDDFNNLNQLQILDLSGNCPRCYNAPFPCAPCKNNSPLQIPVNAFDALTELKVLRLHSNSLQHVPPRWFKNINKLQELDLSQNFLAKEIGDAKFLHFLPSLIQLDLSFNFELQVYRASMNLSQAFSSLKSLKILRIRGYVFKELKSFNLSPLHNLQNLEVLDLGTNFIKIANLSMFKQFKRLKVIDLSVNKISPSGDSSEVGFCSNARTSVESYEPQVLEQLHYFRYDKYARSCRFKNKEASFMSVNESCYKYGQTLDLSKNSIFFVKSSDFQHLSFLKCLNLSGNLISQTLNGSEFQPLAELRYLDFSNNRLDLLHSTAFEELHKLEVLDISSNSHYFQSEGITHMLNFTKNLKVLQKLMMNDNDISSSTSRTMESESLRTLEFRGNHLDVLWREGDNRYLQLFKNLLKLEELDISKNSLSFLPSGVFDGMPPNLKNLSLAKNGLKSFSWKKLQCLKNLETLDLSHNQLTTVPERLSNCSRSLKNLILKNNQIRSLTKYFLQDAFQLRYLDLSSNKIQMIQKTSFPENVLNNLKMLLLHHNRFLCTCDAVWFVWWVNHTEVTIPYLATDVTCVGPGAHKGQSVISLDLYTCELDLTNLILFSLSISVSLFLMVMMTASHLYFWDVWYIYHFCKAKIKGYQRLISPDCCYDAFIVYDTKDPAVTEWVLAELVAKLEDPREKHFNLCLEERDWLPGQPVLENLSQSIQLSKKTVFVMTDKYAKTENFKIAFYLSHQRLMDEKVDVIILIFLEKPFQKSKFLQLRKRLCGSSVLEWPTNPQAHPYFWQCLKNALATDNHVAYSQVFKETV
Nature of the experiment: Activation of human TLR7 expressed in HEK293XL assessed as fold induction of NF-kappaB activity at 50 ug/ml after 18 hrs by reporter gene assay relative to control. An outline of the steps:
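HEK293 cells stably expressing human TLR7 or TLR8, transiently transfected with SEAP reporter plasmid; medium replaced, SIMRA compounds added, 18 h incubation. Supernatant SEAP measured by QuantiBlue; expressed as fold increase in NF-κB activity over PBS control. Tabulated data at 50 μg/mL, representative of three independent experiments.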
For orientation: A reporter such as luciferase makes a cellular process visible.

Another experiment is filed under the species Homo sapiens. The experiment in a line: Ratio of human TLR7 activity to human TLR8 activity. An outline of the steps: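 TLR7/TLR8 ratio computed from fold NF-κB (SEAP reporter) activation in HEK293 cells stably expressing human TLR7 versus TLR8, compounds at 50 μg/mL, 18 h exposure; representative of three independent experiments.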

Regarding `Nc1ccn([C@@H]2O[C@H](COP(=O)(S)O[C@H]3[C@@H](O)[C@H](n4ccc5c(=O)[nH]c(N)nc54)O[C@@H]3COP(=O)(S)O[C@H]3[C@@H](O)[C@H](n4cnc5c(N)ncnc54)O[C@@H]3COP(=O)(S)O[C@H]3[C@@H](O)[C@H](n4cnc5c(N)ncnc54)O[C@@H]3COP(=O)(S)O[C@H]3[C@@H](O)[C@H](n4ccc5c(=O)[nH]c(N)nc54)O[C@@H]3COP(=O)(S)O[C@H]3[C@@H](O)[C@H](n4ccc(=O)[nH]c4=O)O[C@@H]3COP(=O)(S)O[C@H]3[C@@H](O)[C@H](n4ccc(=O)[nH]c4=O)O[C@@H]3COP(=O)(S)O[C@H]3[C@@H](O)[C@H](n4cnc5c(N)ncnc54)O[C@@H]3COP(=O)(S)O[C@H]3[C@@H](O)[C@H](n4cnc5c(N)ncnc54)O[C@@H]3CO)[C@@H](OP(=O)(S)OC[C@H]3O[C@@H](n4ccc(=O)[nH]c4=O)[C@H](O)[C@@H]3OP(=O)(S)OC[C@H]3O[C@@H](n4ccc5c(=O)[nH]c(N)nc54)[C@H](O)[C@@H]3OP(=O)(S)OCC(O)COP(=O)(S)O[C@H]3[C@@H](O)[C@H](n4ccc5c(=O)[nH]c(N)nc54)O[C@@H]3COP(=O)(S)O[C@H]3[C@@H](O)[C@H](n4ccc(=O)[nH]c4=O)O[C@@H]3COP(=O)(S)O[C@H]3[C@@H](O)[C@H](n4ccc(N)nc4=O)O[C@@H]3COP(=O)(S)O[C@H]3[C@@H](O)[C@H](n4ccc5c(=O)[nH]c(N)nc54)O[C@@H]3COP(=O)(S)O[C@H]3[C@@H](O)[C@H](n4cnc5c(N)ncnc54)O[C@@H]3COP(=O)(S)O[C@H]3[C@@H](O)[C@H](n4cnc5c(N)ncnc54)O[C@@H]3COP(=O)(S)O[C@H]3[C@@H](O)[C@H](n4ccc5c(=O)[nH]c(N)nc54)O[C@@H]3COP(=O)(S)O[C@H]3[C@@H](O)[C@H](n4ccc(=O)[nH]c4=O)O[C@@H]3COP(=O)(S)O[C@H]3[C@@H](O)[C@H](n4ccc(=O)[nH]c4=O)O[C@@H]3COP(=O)(S)O[C@H]3[C@@H](O)[C@H](n4cnc5c(N)ncnc54)O[C@@H]3COP(=O)(S)O[C@H]3[C@@H](O)[C@H](n4cnc5c(N)ncnc54)O[C@@H]3CO)[C@H]2O)c(=O)n1` (stereo partly drawn), in experiment [1], the fold change (FC) amounted to 13.7. The Ratio in the experiment filed under Homo sapiens is 19.6.

Regarding `Nc1ccn([C@@H]2O[C@H](COP(=O)(S)O[C@H]3[C@@H](O)[C@H](n4cnc5c(N)ncnc54)O[C@@H]3CO)[C@@H](OP(=O)(S)OC[C@H]3O[C@@H](n4ccc(=O)[nH]c4=O)[C@H](O)[C@@H]3OP(=O)(S)OC[C@H]3O[C@@H](n4ccc(=O)[nH]c4=O)[C@H](O)[C@@H]3OP(=O)(S)OC[C@H]3O[C@@H](n4ccc5c(=O)[nH]c(N)nc54)[C@H](O)[C@@H]3OP(=O)(S)OC[C@H]3O[C@@H](n4cnc5c(N)ncnc54)[C@H](O)[C@@H]3OP(=O)(S)OC[C@H]3O[C@@H](n4cnc5c(N)ncnc54)[C@H](O)[C@@H]3OP(=O)(S)OC[C@H]3O[C@@H](n4ccc(N)nc4=O)[C@H](O)[C@@H]3OP(=O)(S)OC[C@H]3O[C@@H](n4ccc(=O)[nH]c4=O)[C@H](O)[C@@H]3OP(=O)(S)OC[C@H]3O[C@@H](n4ccc(=O)[nH]c4=O)[C@H](O)[C@@H]3OP(=O)(S)OC[C@H]3O[C@@H](n4ccc5c(=O)[nH]c(N)nc54)[C@H](O)[C@@H]3OP(=O)(S)OCC(O)COP(=O)(S)O[C@H]3[C@@H](O)[C@H](n4ccc5c(=O)[nH]c(N)nc54)O[C@@H]3COP(=O)(S)O[C@H]3[C@@H](O)[C@H](n4ccc(=O)[nH]c4=O)O[C@@H]3COP(=O)(S)O[C@H]3[C@@H](O)[C@H](n4ccc(=O)[nH]c4=O)O[C@@H]3COP(=O)(S)O[C@H]3[C@@H](O)[C@H](n4ccc(N)nc4=O)O[C@@H]3COP(=O)(S)O[C@H]3[C@@H](O)[C@H](n4cnc5c(N)ncnc54)O[C@@H]3COP(=O)(S)O[C@H]3[C@@H](O)[C@H](n4cnc5c(N)ncnc54)O[C@@H]3COP(=O)(S)O[C@H]3[C@@H](O)[C@H](n4ccc5c(=O)[nH]c(N)nc54)O[C@@H]3COP(=O)(S)O[C@H]3[C@@H](O)[C@H](n4ccc(=O)[nH]c4=O)O[C@@H]3COP(=O)(S)O[C@H]3[C@@H](O)[C@H](n4ccc(=O)[nH]c4=O)O[C@@H]3COP(=O)(S)O[C@H]3[C@@H](O)[C@H](n4ccc(N)nc4=O)O[C@@H]3COP(=O)(S)O[C@H]3[C@@H](O)[C@H](n4cnc5c(N)ncnc54)O[C@@H]3CO)[C@H]2O)c(=O)n1` (stereo partly drawn), the fold change (FC) in experiment [1] was 14.7. Further, the Ratio in the experiment listed under Homo sapiens was 3.

Consider `Nc1ccn([C@@H]2O[C@H](COP(=O)(S)O[C@H]3[C@@H](O)[C@H](n4cnc5c(N)ncnc54)O[C@@H]3COP(=O)(S)O[C@H]3[C@@H](O)[C@H](n4ccc5c(=O)[nH]c(N)nc54)O[C@@H]3COP(=O)(S)O[C@H]3[C@@H](O)[C@H](n4ccc(=O)[nH]c4=O)O[C@@H]3CO)[C@@H](OP(=O)(S)OC[C@H]3O[C@@H](n4ccc5c(=O)[nH]c(N)nc54)[C@H](O)[C@@H]3OP(=O)(S)OC[C@H]3O[C@@H](n4cnc5c(N)ncnc54)[C@H](O)[C@@H]3OC[C@H]3O[C@@H](n4ccc(=O)[nH]c4=O)[C@H](O)[C@@H]3OP(=O)(S)ON[C@H]3O[C@@H](n4ccc5c(=O)[nH]c(N)nc54)[C@H](O)[C@@H]3OP(=O)(S)OC[C@H]3O[C@@H](n4cnc5c(N)ncnc54)[C@H](O)[C@@H]3OP(=O)(S)OC[C@H]3O[C@@H](n4ccc(=O)[nH]c4=O)[C@H](O)[C@@H]3OP(=O)(S)OC[C@H]3O[C@@H](n4ccc(=O)[nH]c4=O)[C@H](O)[C@@H]3OP(=O)(S)OCC(O)COP(=O)(S)O[C@H]3[C@@H](O)[C@H](n4ccc(=O)[nH]c4=O)O[C@@H]3COP(=O)(S)O[C@H]3[C@@H](O)[C@H](n4ccc(=O)[nH]c4=O)O[C@@H]3COP(=O)(S)O[C@H]3[C@@H](O)[C@H](n4cnc5c(N)ncnc54)O[C@@H]3COP(=O)(S)O[C@H]3[C@@H](O)[C@H](n4ccc5c(=O)[nH]c(N)nc54)O[C@@H]3NOP(=O)(S)O[C@H]3[C@@H](O)[C@H](n4ccc(=O)[nH]c4=O)O[C@@H]3CO[C@H]3[C@@H](O)[C@H](n4cnc5c(N)ncnc54)O[C@@H]3COP(=O)(S)O[C@H]3[C@@H](O)[C@H](n4ccc5c(=O)[nH]c(N)nc54)O[C@@H]3COP(=O)(S)O[C@H]3[C@@H](O)[C@H](n4ccc(N)nc4=O)O[C@@H]3COP(=O)(S)O[C@H]3[C@@H](O)[C@H](n4cnc5c(N)ncnc54)O[C@@H]3COP(=O)(S)O[C@H]3[C@@H](O)[C@H](n4ccc5c(=O)[nH]c(N)nc54)O[C@@H]3COP(=O)(S)O[C@H]3[C@@H](O)[C@H](n4ccc(=O)[nH]c4=O)O[C@@H]3CO)[C@H]2O)c(=O)n1` (stereo partly drawn), for which the fold change (FC) in experiment [1] is 18.4. Further, in the experiment listed under Homo sapiens, the Ratio worked out at 4.

On to `Nc1ccn([C@@H]2O[C@H](COP(=O)(S)O[C@H]3[C@@H](O)[C@H](n4cnc5c(N)ncnc54)O[C@@H]3COP(=O)(S)O[C@H]3[C@@H](O)[C@H](n4ccc5c(=O)[nH]c(N)nc54)O[C@@H]3COP(=O)(S)O[C@H]3[C@@H](O)[C@H](n4ccc(N)nc4=O)O[C@@H]3COP(=O)(S)O[C@H]3[C@@H](O)[C@H](n4ccc5c(=O)[nH]c(N)nc54)O[C@@H]3COP(=O)(S)O[C@H]3[C@@H](O)[C@H](n4ccc(=O)[nH]c4=O)O[C@@H]3COP(=O)(S)O[C@H]3[C@@H](O)[C@H](n4ccc5c(=O)[nH]c(N)nc54)O[C@@H]3COP(=O)(S)O[C@H]3[C@@H](O)[C@H](n4cnc5c(N)ncnc54)O[C@@H]3COP(=O)(S)O[C@H]3[C@@H](O)[C@H](n4cnc5c(N)ncnc54)O[C@@H]3CO)[C@@H](OP(=O)(S)OC[C@H]3O[C@@H](n4ccc(=O)[nH]c4=O)[C@H](O)[C@@H]3OP(=O)(S)OC[C@H]3O[C@@H](n4ccc(=O)[nH]c4=O)[C@H](O)[C@@H]3OP(=O)(S)OCC(O)COP(=O)(S)O[C@H]3[C@@H](O)[C@H](n4ccc(=O)[nH]c4=O)O[C@@H]3COP(=O)(S)O[C@H]3[C@@H](O)[C@H](n4ccc(=O)[nH]c4=O)O[C@@H]3COP(=O)(S)O[C@H]3[C@@H](O)[C@H](n4ccc(N)nc4=O)O[C@@H]3COP(=O)(S)O[C@H]3[C@@H](O)[C@H](n4cnc5c(N)ncnc54)O[C@@H]3COP(=O)(S)O[C@H]3[C@@H](O)[C@H](n4ccc5c(=O)[nH]c(N)nc54)O[C@@H]3COP(=O)(S)O[C@H]3[C@@H](O)[C@H](n4ccc(N)nc4=O)O[C@@H]3COP(=O)(S)O[C@H]3[C@@H](O)[C@H](n4ccc5c(=O)[nH]c(N)nc54)O[C@@H]3COP(=O)(S)O[C@H]3[C@@H](O)[C@H](n4ccc(=O)[nH]c4=O)O[C@@H]3COP(=O)(S)O[C@H]3[C@@H](O)[C@H](n4ccc5c(=O)[nH]c(N)nc54)O[C@@H]3COP(=O)(S)O[C@H]3[C@@H](O)[C@H](n4cnc5c(N)ncnc54)O[C@@H]3COP(=O)(S)O[C@H]3[C@@H](O)[C@H](n4cnc5c(N)ncnc54)O[C@@H]3CO)[C@H]2O)c(=O)n1` (stereo partly drawn), for which, in experiment [1], the fold change (FC) came to 20.7. Besides, the Ratio in the experiment filed under Homo sapiens came to 41.4.
